Here are results for one compound from ChEMBL document CHEMBL1134409, “Design, synthesis, and discovery of a novel CCR1 antagonist” (J Med Chem, 2001).

The target of assay [1] is C-C chemokine receptor type 2 (Homo sapiens, UniProt P41597). Nature of the assay: Inhibitory activity in human CCR2b receptor.
The nature of assay [2]: Inhibitory activity of Fractalkine-induced increase in [Ca2+] Conc. in HEL cells at human CX3CR1 receptor. Format: functional, cell-based. Put shortly:
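Calcium rise evoked by fractalkine in HEL cells.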

In assay [3] the target is C-C chemokine receptor type 5 (Homo sapiens, UniProt P51681). The experiment in a line: Inhibition of RANTES binding to C-C chemokine receptor type 5. In a few lines:
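CCR5 binding was done on membranes, following the kit manufacturer's instructions.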

In assay [4] the target is T1, C-C chemokine receptor type 1 (Homo sapiens, UniProt P32246).
T1 sequence (P32246 whole entry): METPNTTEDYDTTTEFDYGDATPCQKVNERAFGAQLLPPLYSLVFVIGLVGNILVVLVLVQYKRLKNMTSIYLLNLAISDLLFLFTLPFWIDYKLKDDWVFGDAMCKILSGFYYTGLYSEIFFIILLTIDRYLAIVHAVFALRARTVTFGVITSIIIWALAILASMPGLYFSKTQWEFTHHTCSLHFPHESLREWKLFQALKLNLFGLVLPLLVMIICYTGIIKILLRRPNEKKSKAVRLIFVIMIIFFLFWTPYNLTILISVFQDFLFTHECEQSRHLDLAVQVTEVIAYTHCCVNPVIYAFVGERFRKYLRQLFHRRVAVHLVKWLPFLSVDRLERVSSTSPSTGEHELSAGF
The experiment in a line: Inhibitory activity against [125I]-MIP-1 alpha binding to human CCR1 receptors. In a few lines: (§1)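 Whole-cell binding. CHO cells transfected with the CCR receptor were detached with PBS(-) containing 2 mM EDTA and resuspended in Krebs-Ringer phosphate buffer with 0.1% BSA and 0.1% glucose. 1 × 10^5 cells were incubated with 50 pM 125I-chemokine plus antagonist for 1 h at 37 °C to reach equilibrium. Nonspecific binding was taken with 100 nM unlabeled chemokine. Ice-cold buffer was then added.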

The target of assay [5] is T2, C-C chemokine receptor type 4 (Homo sapiens, UniProt P51679).
T2 sequence (P51679 whole entry): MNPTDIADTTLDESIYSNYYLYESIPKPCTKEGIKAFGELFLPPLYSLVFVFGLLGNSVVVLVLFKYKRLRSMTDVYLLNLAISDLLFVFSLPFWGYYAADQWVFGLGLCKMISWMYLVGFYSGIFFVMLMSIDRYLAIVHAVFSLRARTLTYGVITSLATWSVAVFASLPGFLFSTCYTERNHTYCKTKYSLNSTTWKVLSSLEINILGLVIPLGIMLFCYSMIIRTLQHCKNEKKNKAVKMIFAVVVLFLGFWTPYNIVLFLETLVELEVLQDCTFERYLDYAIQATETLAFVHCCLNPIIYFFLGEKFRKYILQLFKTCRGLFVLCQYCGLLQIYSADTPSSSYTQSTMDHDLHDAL
The experiment in a line: Inhibitory activity against […] induced increase in intracellular [Ca2+] in KU812 cells expressing human CCR4 receptor. Format: functional, cell-based. In a few lines: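 Calcium rise evoked by TARC in KU812 cells.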

Assay [6] concerns the target T3, Probable C-C chemokine receptor type 3 (Mus musculus, UniProt P51678).
T3 sequence (P51678 whole entry): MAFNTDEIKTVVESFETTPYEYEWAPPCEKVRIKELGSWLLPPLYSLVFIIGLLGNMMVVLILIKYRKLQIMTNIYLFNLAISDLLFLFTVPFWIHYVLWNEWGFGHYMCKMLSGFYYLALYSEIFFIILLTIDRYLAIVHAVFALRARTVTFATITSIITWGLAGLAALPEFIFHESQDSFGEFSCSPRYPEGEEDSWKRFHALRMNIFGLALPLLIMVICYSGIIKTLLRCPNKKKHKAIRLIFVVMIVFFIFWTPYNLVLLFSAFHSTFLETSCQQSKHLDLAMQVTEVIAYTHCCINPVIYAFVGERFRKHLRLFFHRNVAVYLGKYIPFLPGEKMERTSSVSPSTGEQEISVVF
Nature of the assay: Inhibitory activity against I-Eotaxin alpha binding to mouse CCR3 receptors. In a few lines: as §1

For assay [7], the target named is T4, C-C chemokine receptor type 3 (Homo sapiens, UniProt P51677).
T4 sequence (P51677 whole entry): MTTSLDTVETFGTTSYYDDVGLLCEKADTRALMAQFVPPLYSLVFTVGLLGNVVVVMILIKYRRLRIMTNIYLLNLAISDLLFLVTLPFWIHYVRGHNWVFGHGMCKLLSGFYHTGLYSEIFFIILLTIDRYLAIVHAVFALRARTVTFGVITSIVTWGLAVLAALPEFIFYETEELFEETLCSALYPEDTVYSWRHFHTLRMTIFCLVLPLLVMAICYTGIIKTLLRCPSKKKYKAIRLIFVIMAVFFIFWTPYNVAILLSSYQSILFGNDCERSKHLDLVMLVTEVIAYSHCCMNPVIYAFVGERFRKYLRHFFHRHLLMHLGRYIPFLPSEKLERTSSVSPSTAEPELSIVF
Nature of the assay: Inhibitory activity against I-Eotaxin binding to human CCR3 receptors. In a few lines: (§2)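 CCR-transfected CHO cells, detached with PBS(-)/2 mM EDTA, in Krebs-Ringer phosphate buffer with 0.1% BSA and 0.1% glucose. 1×10^5 cells incubated with 50 pM 125I-chemokine plus antagonist, 1 h at 37 °C to equilibrium. Nonspecific binding measured with 100 nM unlabeled chemokine. Reaction stopped with ice-cold binding buffer.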

Assay [8] is described as follows: Inhibitory activity of I-interleukin-8-binding to human neutrophil at human CXCR1,2 receptor. In a few lines:
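125I-interleukin-8 binding to human neutrophil membranes.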

The target of assay [9] is T1, C-C chemokine receptor type 1. Nature of the assay: Inhibitory activity against MIP-1 alpha- induced [Ca2+] response in U937 cells expressing human CCR1 receptor. The assay is classed as functional, cell-based, U-937. In a few lines: (§3)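 U937 cells transfected with the CCR receptor were loaded with 1 µM Fura-2 AM for 30 min at 37 °C and washed twice. They were resuspended at 1 × 10^6 cells/mL in Krebs-Henseleit-HEPES with 0.1% BSA. The stirred cuvette suspension was read at 37 °C for chemokine-induced fluorescence change, with excitation at 340 and 380 nm and emission at 510 nm.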

Assay [10] has as its target T3, Probable C-C chemokine receptor type 3. Nature of the assay: Inhibitory activity against I-Eotaxin induced [Ca2+] response in mouse CCR3 receptor. Format: functional. In a few lines: as §3
For assay [11], the target named is T5, C-C chemokine receptor type 1 (Mus musculus, UniProt P51675).
T5 sequence (P51675 whole entry): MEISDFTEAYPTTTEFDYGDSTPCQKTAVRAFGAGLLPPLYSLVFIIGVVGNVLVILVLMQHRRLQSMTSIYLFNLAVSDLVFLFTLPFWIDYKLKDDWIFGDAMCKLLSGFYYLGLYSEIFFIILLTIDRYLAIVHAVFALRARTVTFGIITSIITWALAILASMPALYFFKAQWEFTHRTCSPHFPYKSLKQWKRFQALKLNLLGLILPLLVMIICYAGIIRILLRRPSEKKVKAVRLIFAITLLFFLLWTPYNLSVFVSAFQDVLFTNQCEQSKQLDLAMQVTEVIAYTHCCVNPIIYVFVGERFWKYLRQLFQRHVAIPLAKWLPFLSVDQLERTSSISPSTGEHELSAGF
The experiment in a line: inhibitory activity against MIP-1 alpha- induced [Ca2+] response in U937 cells expressing mouse CCR1 receptor. Format: functional, cell-based, U-937. Put shortly: (§4)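 Calcium flux in U937 cells transfected with CCR receptors, loaded with 1 µM Fura-2 AM for 30 min at 37 °C, washed twice and resuspended at 1×10^6 cells/mL in Krebs-Henseleit-Hepes buffer with 0.1% BSA. Stirred cuvette fluorescence read at 37 °C, excitation 340 and 380 nm, emission 510 nm, after chemokine stimulation.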

The target of assay [12] is T5, C-C chemokine receptor type 1. Nature of the assay: Inhibitory activity against [125I]-MIP-1 alpha binding to mouse CCR1 receptors. In a few lines:
as §1

Assay [13] concerns the target T4, C-C chemokine receptor type 3. Nature of the assay: Inhibitory activity against I-Eotaxin induced [Ca2+] response in human CCR3 receptor. Format: functional. Put shortly: as §4
Assay [14] has as its target T5, C-C chemokine receptor type 1. Nature of the assay: Inhibitory activity against 125 I -MIP-1 alpha binding to mouse CCR1 receptors. In a few lines:
as §2

Structures are written as SMILES. pIC50: −log10 of the molar value. Bounds are passed on as bounds.

C-C chemokine receptor type 2, sequence (P41597 whole entry): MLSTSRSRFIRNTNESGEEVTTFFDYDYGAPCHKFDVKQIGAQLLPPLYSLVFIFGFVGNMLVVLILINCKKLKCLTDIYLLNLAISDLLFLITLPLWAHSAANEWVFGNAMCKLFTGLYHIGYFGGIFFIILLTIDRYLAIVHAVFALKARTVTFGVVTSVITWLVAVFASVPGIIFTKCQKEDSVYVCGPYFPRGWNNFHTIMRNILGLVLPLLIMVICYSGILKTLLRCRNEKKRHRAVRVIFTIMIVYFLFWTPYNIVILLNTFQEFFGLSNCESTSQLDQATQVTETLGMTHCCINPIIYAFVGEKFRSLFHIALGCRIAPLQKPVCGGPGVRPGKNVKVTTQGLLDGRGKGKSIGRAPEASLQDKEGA
C-C chemokine receptor type 5, sequence (P51681 whole entry): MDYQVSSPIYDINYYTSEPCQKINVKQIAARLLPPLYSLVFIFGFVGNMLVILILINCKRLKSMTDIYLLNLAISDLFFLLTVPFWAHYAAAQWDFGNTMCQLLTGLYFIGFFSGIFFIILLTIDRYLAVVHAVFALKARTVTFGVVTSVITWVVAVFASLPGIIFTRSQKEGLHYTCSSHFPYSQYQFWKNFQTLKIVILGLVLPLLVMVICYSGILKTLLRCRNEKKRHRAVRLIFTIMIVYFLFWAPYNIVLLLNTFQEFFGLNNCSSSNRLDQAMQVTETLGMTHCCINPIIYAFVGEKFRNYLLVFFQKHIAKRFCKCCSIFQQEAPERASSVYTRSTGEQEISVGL

Turning to `CC[N+]1(C/C2=C/CCCCCC2)CCC(NC(=O)C2c3cc(Cl)ccc3Oc3ccc(Cl)cc32)CC1` (stereo in doubt; 2q-1), the negative logarithm of the IC50 (pIC50) (as a rule, the negative decadic logarithm of the IC50, by convention in mol/L) is < 6.00 in [1]; < 5.00 in [2]; < 6.00 in assay [3]; 9.05 in [4]; < 5.00 in assay [5]; 6.34 in [6]. Besides, the pIC50 in assay [7] is 9.24; in [8], < 6.00; in [9] it was 9.14; in [10] it was 6.44; in assay [11] it was 7.68; in [12], 8.24. The pIC50 in [13] is 8.21; in assay [14], 8.24.
